Results: ChEMBL document CHEMBL5653623 (J Pharmacol Exp Ther, 2015)
Calls of active or inactive are those of the source. The rule behind the calls is not given here.

Key:
[1] = Toxicity in C57Bl/6 mouse assessed as change in body weight measured after 11 days; conditions: in vivo, 264 h, time 11 day
In short: (§1)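 Male C57Bl/6 mice, singly housed on a reversed 12 h light cycle, were fed diet formulated to give 3, 10, 30, 60 or 120 mg/kg/day (assumes 3 g/day intake) or untreated diet for 11 days. Body weight and food intake were monitored. Spontaneous locomotion and rearing were recorded over 60 min. On day 11, mice were euthanized 4, 8 or 24 h after dark onset and plasma and brain drug levels measured; n = 5 per group.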

[2] = Tmax in C57Bl/6 mouse at 10 mg/kg, po measured after 480 mins by LC-MS/MS analysis; assay type: ADME, organism-based; conditions: in vivo
In short: (§2)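 Male C57Bl/6 mice (20-25 g) given a single IV dose (2 mg/kg) or oral dose (10 mg/kg). Blood was sampled at 5, 15, 30, 60, 120, 240, 360 and 480 min and plasma prepared by centrifugation. Plasma drug levels were measured by LC/MS/MS. Values are mean (CV%), N=3.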

[3] = Unbound brain concentration in C57Bl/6 mouse at 1 mg/kg, po administered for 1 hr; assay type: ADME, organism-based; conditions: in vivo
Mus musculus [4] = experiment: Effect on behavioral changes in 14 weeks old MitoPark mouse striatum assessed as TH level at 30 mg/kg/day by […] relative to control; assay type: functional
In short: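 Striatal protein (20 μg) from diet-treated MitoPark and wild-type mice was denatured at 70 °C for 10 min and run on 3-8% Tris-acetate gels. Blots were probed with anti-tyrosine hydroxylase and anti-GAPDH overnight at 4 °C, then an HRP secondary. TH is expressed as % of control.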

Mus musculus [5] = experiment: Effect on behavioral changes in 8 weeks old MitoPark mouse striatum assessed as TH level at 30 mg/kg/day administered for 3 weeks by […] relative to control; assay type: functional
[6] = biological target: Mitogen-activated protein kinase kinase kinase 14 (Homo sapiens, UniProt Q99558); experiment: Inhibition of MAP3K14 (unknown origin)
[7] = Unbound brain concentration in C57Bl/6 mouse administered for 11 days and measured after 24 hrs; assay type: ADME, tissue-based; conditions: in vivo, 264 h, time 11 day; in short: as §1
[8] = biological target: Leucine-rich repeat serine/threonine-protein kinase 2 (Mus musculus) (UniProt Q5S006); experiment: In vivo inhibition of LRRK2 in MitoPark mouse brain assessed as total LRRK2 protein level in presence of MJFF-2 antibody by Western blotting analysis; assay type: functional, organism-based
In short: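 MitoPark mice fed diet targeted to 30 mg/kg/day, or untreated diet, from 5 weeks of age. Cortex collected after 3, 9 or 15 weeks of treatment, n = 10 per group. Blots probed for pSer935 LRRK2, total LRRK2 (MJFF-2 antibody) and GAPDH. pSer935 reported relative to vehicle-diet MitoPark mice.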

[9] = Unbound brain concentration in C57Bl/6 mouse at 3 mg/kg, po administered for 1 hr; assay type: ADME, organism-based; conditions: in vivo
[10] = biological target: T1, Mitogen-activated protein kinase kinase kinase 5 (Homo sapiens, UniProt Q99683); experiment: Inhibition of MAP3K5 (unknown origin)
T1 sequence (Q99683 whole entry): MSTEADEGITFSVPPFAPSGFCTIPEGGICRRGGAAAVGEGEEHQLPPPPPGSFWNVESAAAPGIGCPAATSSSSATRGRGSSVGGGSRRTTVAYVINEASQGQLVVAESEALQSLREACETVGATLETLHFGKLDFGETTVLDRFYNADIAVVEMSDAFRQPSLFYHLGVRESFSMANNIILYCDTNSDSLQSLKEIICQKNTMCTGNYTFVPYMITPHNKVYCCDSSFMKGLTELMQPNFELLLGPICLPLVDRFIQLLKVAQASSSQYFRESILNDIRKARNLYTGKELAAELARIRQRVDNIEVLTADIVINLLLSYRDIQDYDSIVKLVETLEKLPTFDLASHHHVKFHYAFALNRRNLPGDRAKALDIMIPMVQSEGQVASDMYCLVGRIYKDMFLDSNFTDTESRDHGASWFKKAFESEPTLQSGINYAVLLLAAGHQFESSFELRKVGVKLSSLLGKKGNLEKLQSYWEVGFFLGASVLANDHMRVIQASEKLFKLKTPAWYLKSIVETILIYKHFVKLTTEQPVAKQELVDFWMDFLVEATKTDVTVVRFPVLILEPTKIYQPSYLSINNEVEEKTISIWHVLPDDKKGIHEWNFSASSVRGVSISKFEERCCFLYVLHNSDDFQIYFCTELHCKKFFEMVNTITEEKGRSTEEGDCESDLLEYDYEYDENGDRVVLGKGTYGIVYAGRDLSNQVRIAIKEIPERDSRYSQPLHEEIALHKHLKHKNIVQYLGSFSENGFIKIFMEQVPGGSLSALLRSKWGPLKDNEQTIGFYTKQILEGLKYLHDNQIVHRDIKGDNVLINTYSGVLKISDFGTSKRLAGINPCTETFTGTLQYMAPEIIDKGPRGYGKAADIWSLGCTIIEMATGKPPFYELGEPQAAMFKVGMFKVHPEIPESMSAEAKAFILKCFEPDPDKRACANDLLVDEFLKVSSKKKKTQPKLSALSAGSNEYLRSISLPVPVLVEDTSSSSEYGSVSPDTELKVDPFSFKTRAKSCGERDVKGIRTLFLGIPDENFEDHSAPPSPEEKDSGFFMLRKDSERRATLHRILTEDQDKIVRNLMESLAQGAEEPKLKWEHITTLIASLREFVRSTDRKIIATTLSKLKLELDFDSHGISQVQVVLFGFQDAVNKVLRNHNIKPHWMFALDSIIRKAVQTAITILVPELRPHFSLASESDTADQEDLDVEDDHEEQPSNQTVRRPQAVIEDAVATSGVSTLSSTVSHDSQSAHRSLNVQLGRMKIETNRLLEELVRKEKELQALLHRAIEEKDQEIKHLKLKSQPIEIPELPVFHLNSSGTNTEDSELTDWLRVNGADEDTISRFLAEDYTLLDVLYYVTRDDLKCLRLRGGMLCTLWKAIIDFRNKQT

[11] = Oral biavailability in C57Bl/6 mouse at 10 mg/kg measured after 480 mins by LC-MS/MS analysis; assay type: ADME, organism-based; conditions: in vivo; in short: as §2
[12] = biological target: Leucine-rich repeat serine/threonine-protein kinase 2 (Mus musculus) (UniProt Q5S006); experiment: In vivo inhibition of LRRK2 in C57Bl/6 mouse brain assessed as inhibition of pSer935 LRRK2 administered for 11 days and measured after 24 hrs by Western blotting analysis; assay type: functional, organism-based; conditions: dose 3-120 mg/kg, time 11.0 day
In short: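 Male C57Bl/6 mice, singly housed on a reversed light cycle. Fed drug diet targeted to 3, 10, 30, 60 or 120 mg/kg/day (assuming 3 g/day intake), or untreated diet, for 11 days. Killed 4, 8 or 24 h after dark-cycle onset, n = 5 per group. Cortex immunoblotted for pSer935/total LRRK2 and total LRRK2/GAPDH. Total LRRK2 detected with MJFF2 antibody.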

Mus musculus [13] = experiment: Effect on food intake in MitoPark mouse at 30 mg/kg administered for 15 weeks; assay type: functional, organism-based
In short: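 MitoPark mice, 5 weeks old, were allocated by baseline 60-min LMA to untreated diet or diet targeting 30 mg/kg/day (reformulated every 3 weeks). Wild-type littermates received vehicle diet. Body weight and food intake were recorded weekly. 60-min LMA (distance, rearing) was run at 8, 11, 14 and 17 weeks of age.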

[14] = Cmax in C57Bl/6 mouse at 10 mg/kg, po measured after 480 mins by LC-MS/MS analysis; assay type: ADME, organism-based; conditions: in vivo; in short: as §2

Leucine-rich repeat serine/threonine-protein kinase 2 (Mus musculus), sequence (Q5S006 whole entry): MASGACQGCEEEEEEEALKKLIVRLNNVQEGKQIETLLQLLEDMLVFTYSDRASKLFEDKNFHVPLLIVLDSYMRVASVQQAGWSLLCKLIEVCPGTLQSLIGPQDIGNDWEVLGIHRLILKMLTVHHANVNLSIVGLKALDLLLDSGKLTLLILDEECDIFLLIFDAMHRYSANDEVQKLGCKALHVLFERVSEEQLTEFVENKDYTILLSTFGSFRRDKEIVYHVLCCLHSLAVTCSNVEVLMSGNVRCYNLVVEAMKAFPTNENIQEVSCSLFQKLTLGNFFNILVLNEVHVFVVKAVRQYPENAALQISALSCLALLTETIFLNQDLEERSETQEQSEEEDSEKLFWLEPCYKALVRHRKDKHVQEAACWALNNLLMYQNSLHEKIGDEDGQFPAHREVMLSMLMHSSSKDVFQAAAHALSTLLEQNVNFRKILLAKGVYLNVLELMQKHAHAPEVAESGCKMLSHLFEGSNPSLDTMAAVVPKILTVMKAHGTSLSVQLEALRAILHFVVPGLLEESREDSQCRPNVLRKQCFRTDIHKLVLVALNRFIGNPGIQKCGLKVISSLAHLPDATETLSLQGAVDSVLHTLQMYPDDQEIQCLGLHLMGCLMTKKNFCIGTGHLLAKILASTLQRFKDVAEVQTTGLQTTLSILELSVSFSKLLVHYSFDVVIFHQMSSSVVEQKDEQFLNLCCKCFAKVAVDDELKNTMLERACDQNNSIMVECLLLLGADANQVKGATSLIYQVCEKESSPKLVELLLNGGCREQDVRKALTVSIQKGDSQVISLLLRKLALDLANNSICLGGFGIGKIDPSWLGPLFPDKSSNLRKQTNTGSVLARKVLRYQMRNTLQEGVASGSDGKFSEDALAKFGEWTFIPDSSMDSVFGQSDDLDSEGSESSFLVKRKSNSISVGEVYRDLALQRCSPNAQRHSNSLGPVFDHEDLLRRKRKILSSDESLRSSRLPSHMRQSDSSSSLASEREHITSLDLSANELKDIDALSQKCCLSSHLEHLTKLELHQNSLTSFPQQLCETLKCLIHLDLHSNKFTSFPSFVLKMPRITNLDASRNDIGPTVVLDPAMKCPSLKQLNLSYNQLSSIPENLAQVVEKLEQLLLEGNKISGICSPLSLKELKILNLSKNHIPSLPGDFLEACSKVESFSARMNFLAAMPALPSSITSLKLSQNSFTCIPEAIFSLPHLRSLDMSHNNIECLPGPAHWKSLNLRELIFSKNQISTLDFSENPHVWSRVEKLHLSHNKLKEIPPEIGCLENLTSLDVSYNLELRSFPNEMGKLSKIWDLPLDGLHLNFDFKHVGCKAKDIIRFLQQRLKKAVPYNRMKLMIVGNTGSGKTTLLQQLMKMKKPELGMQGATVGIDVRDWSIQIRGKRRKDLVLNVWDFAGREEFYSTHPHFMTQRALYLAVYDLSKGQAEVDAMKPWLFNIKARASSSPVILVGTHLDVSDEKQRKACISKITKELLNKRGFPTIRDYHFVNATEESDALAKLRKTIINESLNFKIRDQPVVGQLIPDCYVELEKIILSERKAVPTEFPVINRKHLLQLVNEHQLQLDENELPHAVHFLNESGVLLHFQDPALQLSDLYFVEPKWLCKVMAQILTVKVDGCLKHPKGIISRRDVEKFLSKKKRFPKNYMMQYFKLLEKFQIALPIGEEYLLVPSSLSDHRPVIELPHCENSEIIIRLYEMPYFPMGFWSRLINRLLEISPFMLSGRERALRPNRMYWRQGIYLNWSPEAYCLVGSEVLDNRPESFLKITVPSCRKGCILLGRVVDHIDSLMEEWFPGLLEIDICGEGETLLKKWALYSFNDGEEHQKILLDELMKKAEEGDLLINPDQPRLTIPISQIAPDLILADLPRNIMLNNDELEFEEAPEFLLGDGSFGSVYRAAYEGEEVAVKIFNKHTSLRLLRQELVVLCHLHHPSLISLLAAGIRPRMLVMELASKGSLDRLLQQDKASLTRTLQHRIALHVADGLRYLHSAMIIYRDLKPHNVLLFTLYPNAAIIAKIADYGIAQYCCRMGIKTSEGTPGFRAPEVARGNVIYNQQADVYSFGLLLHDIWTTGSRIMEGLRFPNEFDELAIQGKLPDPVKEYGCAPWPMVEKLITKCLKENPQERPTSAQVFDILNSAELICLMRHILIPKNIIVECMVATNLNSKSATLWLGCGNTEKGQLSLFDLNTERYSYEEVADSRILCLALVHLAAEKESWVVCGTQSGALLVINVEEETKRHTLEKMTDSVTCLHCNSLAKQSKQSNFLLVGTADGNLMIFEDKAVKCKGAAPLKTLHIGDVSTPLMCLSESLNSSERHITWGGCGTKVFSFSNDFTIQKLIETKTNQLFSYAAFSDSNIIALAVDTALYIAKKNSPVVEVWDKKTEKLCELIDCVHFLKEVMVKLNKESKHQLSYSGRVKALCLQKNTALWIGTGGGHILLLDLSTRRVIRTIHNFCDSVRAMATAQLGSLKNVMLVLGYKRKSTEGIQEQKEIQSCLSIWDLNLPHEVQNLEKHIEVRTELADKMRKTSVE
Mitogen-activated protein kinase kinase kinase 14, sequence (Q99558 whole entry): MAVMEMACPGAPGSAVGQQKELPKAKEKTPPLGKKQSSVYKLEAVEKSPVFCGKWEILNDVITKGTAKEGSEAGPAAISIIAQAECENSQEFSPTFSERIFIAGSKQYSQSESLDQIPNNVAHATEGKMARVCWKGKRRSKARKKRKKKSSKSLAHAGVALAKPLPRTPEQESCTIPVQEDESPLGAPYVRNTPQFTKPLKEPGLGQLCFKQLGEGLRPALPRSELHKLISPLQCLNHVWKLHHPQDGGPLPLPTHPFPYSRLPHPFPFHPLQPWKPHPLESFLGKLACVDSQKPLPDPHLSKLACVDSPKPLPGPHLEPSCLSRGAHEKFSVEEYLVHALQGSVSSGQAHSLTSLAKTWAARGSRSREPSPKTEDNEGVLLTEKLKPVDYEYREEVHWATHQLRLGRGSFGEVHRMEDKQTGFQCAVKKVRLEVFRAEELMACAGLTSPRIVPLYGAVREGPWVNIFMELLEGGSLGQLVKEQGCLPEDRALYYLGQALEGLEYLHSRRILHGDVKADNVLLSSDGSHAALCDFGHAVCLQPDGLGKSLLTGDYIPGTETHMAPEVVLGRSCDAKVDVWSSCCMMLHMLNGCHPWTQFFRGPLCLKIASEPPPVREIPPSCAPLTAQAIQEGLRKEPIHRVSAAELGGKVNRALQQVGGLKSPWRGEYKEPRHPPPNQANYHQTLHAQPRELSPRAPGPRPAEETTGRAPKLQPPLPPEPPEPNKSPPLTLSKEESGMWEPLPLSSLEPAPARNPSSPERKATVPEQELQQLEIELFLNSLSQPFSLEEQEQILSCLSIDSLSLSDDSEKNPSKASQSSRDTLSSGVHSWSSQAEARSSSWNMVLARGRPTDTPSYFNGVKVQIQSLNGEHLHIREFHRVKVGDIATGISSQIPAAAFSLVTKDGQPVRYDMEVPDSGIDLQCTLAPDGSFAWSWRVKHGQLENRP

- Tmax [2]: 45 min
- Drug uptake(free) [3]: 0.6 nM
- IC50 [6]: 244 nM
- Drug uptake(free) [7]: Active
- inhibition [8]: inactive
- Drug uptake(free) [9]: 2.4 nM
- IC50 [10]: 428 nM
- bioavailability [11]: 45%
- inhibition [12]: Dose-Dependent Effect
- Cmax [14]: 298 nM
SMILES: C[C@@H]1CN(c2cc(-c3n[nH]c4ccc(OC5(C)CC5)cc34)ncn2)C[C@H](C)O1 [MLi-2]
- Activity [1]: Non-Toxic
- Activity (Mus musculus [4]): 42.6%
- Activity (Mus musculus [5]): 49.89%
- Activity (Mus musculus [13]): inactive
